According to ChEMBL document CHEMBL1933017, “Synthesis and biological evaluation of some thiazolidinones as antimicrobial agents” (2012):
In brackets after ≈: the same amount, converted by molar mass.

Legend:
Proteus vulgaris [1] = assay: Antibacterial activity against Proteus vulgaris at 100 ug/disc after 24 hrs by disc diffusion method; assay type: functional; conditions: read-out: DIZ
Outline: (§1)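 Paper disc diffusion on autoclaved Mueller-Hinton agar poured 5 mm deep. Agar was swab-inoculated with 10⁵ CFU/mL suspension (0.5 McFarland). Discs 6.25 mm across were soaked in compound solution in DMSO (3.12–100 µg/mL) and plates incubated 24 h at (37 ± 1) °C. Read-out was inhibition zone (mm). DMSO control disc; ciprofloxacin or ketoconazole reference, 100 µg/disc. Mean of three independent experiments.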

Shigella flexneri [2] = assay: Antibacterial activity against Shigella flexneri at 100 ug/disc after 24 hrs by disc diffusion method; assay type: functional; conditions: read-out: DIZ; outline: as §1
Staphylococcus aureus [3] = assay: Antibacterial activity against Staphylococcus aureus after 24 hrs by agar streak dilution method; assay type: functional
Outline: (§2)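 MIC by agar streak dilution. Graded amounts of DMSO stock (100 μg/mL) were mixed into molten sterile nutrient agar and poured 4–5 mm deep. Serial concentrations spanned 3.12–100 µg/mL. Plates were inoculated with about 10⁵ CFU/mL of bacterial suspension and incubated at (37 ± 1) °C for 24 h. Each value is the mean of three independent experiments.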

Bacillus cereus [4] = assay: Antibacterial activity against Bacillus cereus after 24 hrs by agar streak dilution method; assay type: functional; outline: as §2
Escherichia coli [5] = assay: Antibacterial activity against Escherichia coli after 24 hrs by agar streak dilution method; assay type: functional; outline: as §2
Pseudomonas aeruginosa [6] = assay: Antibacterial activity against Pseudomonas aeruginosa […] after 24 hrs by agar streak dilution method; assay type: functional
Klebsiella pneumoniae [7] = assay: Antibacterial activity against Klebsiella pneumoniae […] after 24 hrs by agar streak dilution method; assay type: functional
Salmonella typhi [8] = assay: Antibacterial activity against Salmonella Typhi after 24 hrs by agar streak dilution method; assay type: functional, Salmonella enterica subsp. enterica serovar Typhi; conditions: Salmonella enterica
Outline: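 Agar streak dilution: DMSO stock (100 µg/mL) graded into molten sterile nutrient agar, poured 4–5 mm deep and solidified. Plates carry serial dilutions spanning 3.12–100 µg/mL. Applied ~10⁵ CFU/mL suspension, then incubated 24 h at (37 ± 1) °C. MIC read as the lowest inhibitory concentration; each value is the mean of three independent experiments.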

Proteus vulgaris [9] = assay: Antibacterial activity against Proteus vulgaris after 24 hrs by agar streak dilution method; assay type: functional; outline: as §2
Shigella flexneri [10] = assay: Antibacterial activity against Shigella flexneri after 24 hrs by agar streak dilution method; assay type: functional; outline: as §2
Aspergillus niger [11] = assay: Antifungal activity against Aspergillus niger after 48 hrs by agar streak dilution method; assay type: functional
Outline: (§3)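 Fungal MIC by agar streak dilution on Sabouraud dextrose agar, poured 4–5 mm deep. Compound from a DMSO stock (100 μg/mL) was incorporated at serial concentrations of 3.12–100 µg/mL. Plates were inoculated with about 10⁵ CFU/mL of suspension and incubated at (37 ± 1) °C for 48 h. Each value is the mean of three independent experiments.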

Aspergillus fumigatus [12] = assay: Antifungal activity against Aspergillus fumigatus after 48 hrs by agar streak dilution method; assay type: functional; outline: as §3
Aspergillus clavatus [13] = assay: Antifungal activity against Aspergillus clavatus after 48 hrs by agar streak dilution method; assay type: functional; outline: as §3
Candida albicans [14] = assay: Antifungal activity against Candida albicans after 48 hrs by agar streak dilution method; assay type: functional; outline: as §3
Aspergillus niger [15] = assay: Antifungal activity against Aspergillus niger at 100 ug/disc after 24 hrs by disc diffusion method; assay type: functional; conditions: read-out: DIZ; outline: as §1
Aspergillus fumigatus [16] = assay: Antifungal activity against Aspergillus fumigatus at 100 ug/disc after 24 hrs by disc diffusion method; assay type: functional; conditions: read-out: DIZ; outline: as §1
Aspergillus clavatus [17] = assay: Antifungal activity against Aspergillus clavatus at 100 ug/disc after 24 hrs by disc diffusion method; assay type: functional; conditions: read-out: DIZ; outline: as §1
Candida albicans [18] = assay: Antifungal activity against Candida albicans at 100 ug/disc after 24 hrs by disc diffusion method; assay type: functional; conditions: read-out: DIZ; outline: as §1
Staphylococcus aureus [19] = assay: Antibacterial activity against Staphylococcus aureus at 100 ug/disc after 24 hrs by disc diffusion method; assay type: functional; conditions: read-out: DIZ; outline: as §1
Bacillus cereus [20] = assay: Antibacterial activity against Bacillus cereus at 100 ug/disc after 24 hrs by disc diffusion method; assay type: functional; conditions: read-out: DIZ; outline: as §1
Escherichia coli [21] = assay: Antibacterial activity against Escherichia coli at 100 ug/disc after 24 hrs by disc diffusion method; assay type: functional; conditions: read-out: DIZ; outline: as §1
Pseudomonas aeruginosa [22] = assay: Antibacterial activity against Pseudomonas aeruginosa at 100 ug/disc after 24 hrs by disc diffusion method; assay type: functional; conditions: read-out: DIZ; outline: as §1
Klebsiella pneumoniae [23] = assay: Antibacterial activity against Klebsiella pneumoniae at 100 ug/disc after 24 hrs by disc diffusion method; assay type: functional; conditions: read-out: DIZ; outline: as §1
Salmonella typhi [24] = assay: Antibacterial activity against Salmonella Typhi at 100 ug/disc after 24 hrs by disc diffusion method; assay type: functional, Salmonella enterica subsp. enterica serovar Typhi; conditions: Salmonella enterica, read-out: DIZ
Outline: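 Paper disc diffusion on Mueller-Hinton agar poured 5 mm deep; 10⁵ CFU/mL suspension (0.5 McFarland) swabbed over surface. 6.25 mm filter paper discs soaked in compound in DMSO, incubated 24 h at (37 ± 1) °C; inhibition zone diameter in mm. DMSO disc as blank; ciprofloxacin 100 µg/disc as reference. Mean of three independent experiments.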

| SMILES | zone of inhibition at 100 µg/disc (Proteus vulgaris [1]) | zone of inhibition at 100 µg/disc (Shigella flexneri [2]) | MIC (Staphylococcus aureus [3]) | MIC (Bacillus cereus [4]) | MIC (Escherichia coli [5]) | MIC (Pseudomonas aeruginosa [6]) | MIC (Klebsiella pneumoniae [7]) | MIC (Salmonella typhi [8]) | MIC (Proteus vulgaris [9]) | MIC (Shigella flexneri [10]) | MIC (Aspergillus niger [11]) | MIC (Aspergillus fumigatus [12]) | MIC (Aspergillus clavatus [13]) | MIC (Candida albicans [14]) | zone of inhibition at 100 µg/disc (Aspergillus niger [15]) | zone of inhibition at 100 µg/disc (Aspergillus fumigatus [16]) | zone of inhibition at 100 µg/disc (Aspergillus clavatus [17]) | zone of inhibition at 100 µg/disc (Candida albicans [18]) | zone of inhibition at 100 µg/disc (Staphylococcus aureus [19]) | zone of inhibition at 100 µg/disc (Bacillus cereus [20]) | other results |
| --- | --- | --- | --- | --- | --- | --- | --- | --- | --- | --- | --- | --- | --- | --- | --- | --- | --- | --- | --- | --- | --- |
| CCN1CCN(CC2SC(c3ccccc3Br)N(c3ccc(Nc4nc(Oc5cc(=O)n(C)c6ccccc56)nc(N(C)C)n4)cc3)C2=O)CC1 (centres undefined) | 15 mm | 11 mm | 100 µg/mL (≈ 130 µM) | 100 µg/mL (≈ 130 µM) | 100 µg/mL (≈ 130 µM) | 100 µg/mL (≈ 130 µM) | 100 µg/mL (≈ 130 µM) | 100 µg/mL (≈ 130 µM) | 100 µg/mL (≈ 130 µM) | 100 µg/mL (≈ 130 µM) | 100 µg/mL (≈ 130 µM) | 100 µg/mL (≈ 130 µM) | 100 µg/mL (≈ 130 µM) | 100 µg/mL (≈ 130 µM) | < 10 mm | < 10 mm | 13 mm | < 10 mm | < 10 mm | 13 mm | zone of inhibition at 100 µg/disc (Escherichia coli [21]): < 10 mm; zone of inhibition at 100 µg/disc (Pseudomonas aeruginosa [22]): 14 mm; zone of inhibition at 100 µg/disc (Klebsiella pneumoniae [23]): 12 mm; zone of inhibition at 100 µg/disc (Salmonella typhi [24]): 12 mm |
| CCN1CCN(CC2SC(c3ccccc3C(=O)O)N(c3ccc(Nc4nc(Oc5cc(=O)n(C)c6ccccc56)nc(N(C)C)n4)cc3)C2=O)CC1 (centres undefined) | 12 mm | 15 mm | 100 µg/mL (≈ 136 µM) | 50 µg/mL (≈ 67.9 µM) | 50 µg/mL (≈ 67.9 µM) | 100 µg/mL (≈ 136 µM) | 50 µg/mL (≈ 67.9 µM) | 100 µg/mL (≈ 136 µM) | 100 µg/mL (≈ 136 µM) | 100 µg/mL (≈ 136 µM) | 100 µg/mL (≈ 136 µM) | 100 µg/mL (≈ 136 µM) | 100 µg/mL (≈ 136 µM) | 100 µg/mL (≈ 136 µM) | 15 mm | 11 mm | 17 mm | 17 mm | 21 mm | 21 mm | zone of inhibition at 100 µg/disc (Escherichia coli [21]): 18 mm; zone of inhibition at 100 µg/disc (Pseudomonas aeruginosa [22]): 13 mm; zone of inhibition at 100 µg/disc (Klebsiella pneumoniae [23]): 16 mm; zone of inhibition at 100 µg/disc (Salmonella typhi [24]): 13 mm |
| CCN1CCN(CC2SC(c3ccc(C(=O)O)cc3)N(c3ccc(Nc4nc(Oc5cc(=O)n(C)c6ccccc56)nc(N(C)C)n4)cc3)C2=O)CC1 (centres undefined) | 25 mm | 27 mm | 25 µg/mL (≈ 34 µM) | 12.5 µg/mL (≈ 17 µM) | 6.25 µg/mL (≈ 8.49 µM) | 25 µg/mL (≈ 34 µM) | 12.5 µg/mL (≈ 17 µM) | 50 µg/mL (≈ 67.9 µM) | 12.5 µg/mL (≈ 17 µM) | 6.25 µg/mL (≈ 8.49 µM) | 25 µg/mL (≈ 34 µM) | 50 µg/mL (≈ 67.9 µM) | 50 µg/mL (≈ 67.9 µM) | 100 µg/mL (≈ 136 µM) | 27 mm | 20 mm | 23 mm | 25 mm | 26 mm | 23 mm | zone of inhibition at 100 µg/disc (Escherichia coli [21]): 27 mm; zone of inhibition at 100 µg/disc (Pseudomonas aeruginosa [22]): 22 mm; zone of inhibition at 100 µg/disc (Klebsiella pneumoniae [23]): 26 mm; zone of inhibition at 100 µg/disc (Salmonella typhi [24]): 22 mm |
| CCN1CCN(CC2SC(c3ccc(OC)cc3)N(c3ccc(Nc4nc(Oc5cc(=O)n(C)c6ccccc56)nc(N(C)C)n4)cc3)C2=O)CC1 (centres undefined) | 21 mm | 26 mm | 6.25 µg/mL (≈ 8.66 µM) | 6.25 µg/mL (≈ 8.66 µM) | 6.25 µg/mL (≈ 8.66 µM) | 12.5 µg/mL (≈ 17.3 µM) | 25 µg/mL (≈ 34.6 µM) | 6.25 µg/mL (≈ 8.66 µM) | 50 µg/mL (≈ 69.3 µM) | 6.25 µg/mL (≈ 8.66 µM) | 12.5 µg/mL (≈ 17.3 µM) | 12.5 µg/mL (≈ 17.3 µM) | 12.5 µg/mL (≈ 17.3 µM) | 12.5 µg/mL (≈ 17.3 µM) | 25 mm | 27 mm | 24 mm | 26 mm | 28 mm | 27 mm | zone of inhibition at 100 µg/disc (Escherichia coli [21]): 27 mm; zone of inhibition at 100 µg/disc (Pseudomonas aeruginosa [22]): 25 mm; zone of inhibition at 100 µg/disc (Klebsiella pneumoniae [23]): 25 mm; zone of inhibition at 100 µg/disc (Salmonella typhi [24]): 26 mm |
| CCN1CCN(CC2SC(c3ccc(OC)c(OC)c3)N(c3ccc(Nc4nc(Oc5cc(=O)n(C)c6ccccc56)nc(N(C)C)n4)cc3)C2=O)CC1 (centres undefined) | 23 mm | 22 mm | 25 µg/mL (≈ 33.2 µM) | 12.5 µg/mL (≈ 16.6 µM) | 25 µg/mL (≈ 33.2 µM) | 12.5 µg/mL (≈ 16.6 µM) | 50 µg/mL (≈ 66.5 µM) | 25 µg/mL (≈ 33.2 µM) | 50 µg/mL (≈ 66.5 µM) | 50 µg/mL (≈ 66.5 µM) | 100 µg/mL (≈ 133 µM) | 25 µg/mL (≈ 33.2 µM) | 50 µg/mL (≈ 66.5 µM) | 50 µg/mL (≈ 66.5 µM) | 21 mm | 26 mm | 24 mm | 23 mm | 23 mm | 24 mm | zone of inhibition at 100 µg/disc (Escherichia coli [21]): 24 mm; zone of inhibition at 100 µg/disc (Pseudomonas aeruginosa [22]): 24 mm; zone of inhibition at 100 µg/disc (Klebsiella pneumoniae [23]): 23 mm; zone of inhibition at 100 µg/disc (Salmonella typhi [24]): 25 mm |
| CCN1CCN(CC2SC(c3ccc(O)cc3O)N(c3ccc(Nc4nc(Oc5cc(=O)n(C)c6ccccc56)nc(N(C)C)n4)cc3)C2=O)CC1 (centres undefined) | 14 mm | 16 mm | 100 µg/mL (≈ 138 µM) | 100 µg/mL (≈ 138 µM) | 100 µg/mL (≈ 138 µM) | 100 µg/mL (≈ 138 µM) | 100 µg/mL (≈ 138 µM) | 100 µg/mL (≈ 138 µM) | 100 µg/mL (≈ 138 µM) | 100 µg/mL (≈ 138 µM) | 100 µg/mL (≈ 138 µM) | 100 µg/mL (≈ 138 µM) | 100 µg/mL (≈ 138 µM) | 100 µg/mL (≈ 138 µM) | 11 mm | 15 mm | 17 mm | < 10 mm | 15 mm | 17 mm | zone of inhibition at 100 µg/disc (Escherichia coli [21]): 15 mm; zone of inhibition at 100 µg/disc (Pseudomonas aeruginosa [22]): 17 mm; zone of inhibition at 100 µg/disc (Klebsiella pneumoniae [23]): 16 mm; zone of inhibition at 100 µg/disc (Salmonella typhi [24]): 14 mm |
